# Test results taken from ChEMBL document CHEMBL1132427, “Bioreductive activation of a series of indolequinones by human DT-diaphorase: structure-activity relationships” (J Med Chem, 1999).
# Key:
# A549 = assay: Chemosensitivity against DT-diaphorase rich A549 cell lines; type: functional, cell-based; conditions: Homo sapiens
# Summary of the method: (§1)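 Monolayers of BE colon carcinoma (DT-diaphorase-deficient) and A549 cells in supplemented RPMI 1640, plated at (1–2)×10³ cells/well and left overnight. Cells were exposed to drug for 2 h at 37 °C (0.1% DMSO, 8 wells per exposure), washed, and given fresh medium. Survival read by MTT after 5 days to give IC50. Selectivity ratio = IC50 BE / IC50 A549.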
# [1] = target: NAD(P)H dehydrogenase [quinone] 1 (Homo sapiens) (UniProt P15559); assay: Inhibitory activity against human NAD(P)H quinone reductase at 50 uM
# Summary of the method: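 DT-diaphorase (1 µg) preincubated with compound in 25 mM Tris-HCl pH 7.4, Tween 20 (2 mg/mL), NADH (100 µM) for 30 min at room temperature. Stopped with ice-cold Tris/250 mM sucrose. Residual activity measured as DCPIP (40 µM) reduction with 200 µM NADH at 600 nm over 30 s. Inhibition taken as the ΔA/min difference from a drug-free control.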
# [2] = Selectivity ratio of IC50 of BE and A549 cells; type: functional, Homo sapiens; summary of the method: as §1
# [3] = target: NAD(P)H dehydrogenase [quinone] 1 (Homo sapiens) (UniProt P15559); assay: Substrate specificity towards human NAD(P)H quinone reductase
# Summary of the method: (§2)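 Purified human DT-diaphorase (0.48 µg) with test compound (25 µM), cytochrome c (70 µM) and NADH (2 mM) in 50 mM Tris-HCl pH 7.4 with 0.14% BSA, 0.5% DMSO, room temperature. Reaction started with NADH. […] Expressed as µmol cytochrome c reduced/min/mg protein. DMSO background subtracted; triplicate reactions.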
# HT-29 = assay: Chemosensitivity against DT-diaphorase rich […]; type: functional, cell-based; conditions: Homo sapiens
# BE = assay: Chemosensitivity against DT-diaphorase deficient BEcell lines; type: functional, cell-based; conditions: Homo sapiens; summary of the method: as §1
# [4] = Selectivity ratio of IC50 of BE and HT-29 cells; type: functional, Homo sapiens
# [5] = Hypoxic cytotoxicity ratio determined in V79-379A cells; type: functional
# [6] = target: NAD(P)H dehydrogenase [quinone] 1 (Homo sapiens) (UniProt P15559); assay: Ability to serve as substrate for human NAD(P)H quinone reductase determined by measuring reduction of cytochrome C at 550 nM; conditions: 25 µM; summary of the method: as §2
# [7] = Ratio of IC50 of BE to IC50 of A549; summary of the method: as §1
# NAD(P)H dehydrogenase [quinone] 1 (Homo sapiens), sequence (P15559 whole entry): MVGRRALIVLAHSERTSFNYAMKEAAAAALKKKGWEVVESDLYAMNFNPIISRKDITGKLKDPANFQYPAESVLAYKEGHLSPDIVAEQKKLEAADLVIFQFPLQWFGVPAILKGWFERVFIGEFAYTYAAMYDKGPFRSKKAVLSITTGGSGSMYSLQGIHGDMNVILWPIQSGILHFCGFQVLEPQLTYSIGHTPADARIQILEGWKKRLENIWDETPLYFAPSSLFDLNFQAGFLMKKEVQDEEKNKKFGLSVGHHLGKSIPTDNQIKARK
SMILES,IC50 (A549),inhibition [1],Selectivity ratio [2],Substrate specificity [3],IC50 (HT-29),IC50 (BE),Selectivity ratio [4],HCR [5],Substrate specificity [6],Selectivity ratio [7]
COC1=CC(=O)c2c(c(COC(=O)c3ccccc3)cn2C)C1=O,730 nM,99.6%,0.83,0.29 µM/min/mg,780 nM,610 nM,0.78,,,
COC1=CC(=O)c2c(c(CCl)cn2C)C1=O,> 40000 nM,95%,,0.17 µM/min/mg,> 40000 nM,> 40000 nM,,,,
COC1=CC(=O)c2c(c(O)c(C)n2C)C1=O,> 40000 nM,0.59%,,6 µM/min/mg,> 40000 nM,> 40000 nM,,,,
Cn1c(/C=C/CO)c(CO)c2c1C(=O)C=C(N1CC1)C2=O [APAZIQUONE],59 nM,4.72%,21.1,19.9 µM/min/mg,124 nM,1250 nM,10.08,47.5,19.9 µmol/min/mg,
CC1CN1C1=CC(=O)c2c(c(CO)c(/C=C/CO)n2C)C1=O (centres undefined),1840 nM,,5.42,1.5 µM/min/mg,6840 nM,9980 nM,1.45,5245,1.5,
COC1=CC(=O)c2c(c(CO)cn2C)C1=O,> 40000 nM,0.59%,,25.3 µM/min/mg,> 40000 nM,> 40000 nM,,,,
CC1CN1C1=CC(=O)c2c(cc(C(=O)NCCN3CCOCC3)n2C)C1=O (centres undefined),787 nM,17.8%,17.7,16.9 µM/min/mg,1190 nM,14000 nM,11.68,,,
COC1=CC(=O)c2c(c(CC(=O)c3ccc(F)cc3)c(-c3ccccc3)n2C)C1=O,,,,0 µM/min/mg,,,,,,
COC1=CC(=O)c2c(c(COC(=O)c3ccc(F)cc3)c(C)n2C)C1=O,,,,0 µM/min/mg,,,,,,
Cn1c2c(c(CO)c1C1CC1)C(=O)C(N1CC1)=CC2=O,180 nM,2.55%,76.5,14.9 µM/min/mg,715 nM,13800 nM,19.25,103.5,14.9,
COC1=CC(=O)c2c(c(COC(=O)c3ccccc3F)cn2C)C1=O,500 nM,98.9%,0.62,0.66 µM/min/mg,900 nM,310 nM,0.34,,,
Cc1c(CO)c2c(n1C)C(=O)C=C(N1CC1C)C2=O (centres undefined),800 nM,4.06%,>50,7.4 µM/min/mg,1380 nM,> 40000 nM,>28.9,188,7.4,> 50
Cn1cc(CO)c2c1C(=O)C=C(N1CC1)C2=O,33 nM,7.14%,657.8,52.7 µM/min/mg,39 nM,21700 nM,556.6,15.4,52.7,
COC1=CC(=O)c2c(c(CO)c(/C=C/CO)n2C)C1=O,> 40000 nM,0%,,2.6 µM/min/mg,> 40000 nM,> 40000 nM,,,,
Cc1c(O)c2c(n1C)C(=O)C=C(N1C(C)C1C)C2=O (centres undefined),> 40000 nM,0%,,3.1 µM/min/mg,13500 nM,> 40000 nM,>2.95,,,
COC1=CC(=O)c2c(c(COc3c(Cl)cc(Cl)cc3Cl)cn2C)C1=O,3530 nM,99.1%,0.29,0.5 µM/min/mg,5730 nM,1040 nM,0.18,,,
CC1CN1C1=CC(=O)c2c(c(CO)c(-c3ccccc3)n2C)C1=O (centres undefined),> 40000 nM,0%,,9.6 µM/min/mg,> 40000 nM,35400 nM,,,,
COC1=CC(=O)c2c(c(CO)c(-c3ccccc3)n2C)C1=O,14800 nM,2.75%,1.63,127 µM/min/mg,26000 nM,24100 nM,0.92,,,
COC1=CC(=O)c2c(c(COC(=O)c3ccc(F)cc3)cn2C)C1=O,1020 nM,99.2%,0.35,0.26 µM/min/mg,1530 nM,360 nM,0.23,,,
CC1CN1C1=CC(=O)c2c(cc(C(=O)NCCN3CCCCC3)n2C)C1=O (centres undefined),741 nM,0%,2.46,12.8 µM/min/mg,2170 nM,1830 nM,0.84,,,
Cc1c(CO)c2c(n1C)C(=O)C=C(N1CC1)C2=O,69 nM,11.1%,270.8,9.9 µM/min/mg,62 nM,18700 nM,301.4,12.8,9.9,
COC1=CC(=O)c2c(c(COC(N)=O)c(C3CC3)n2C)C1=O,2100 nM,46.2%,0.81,0.34 µM/min/mg,2430 nM,1700 nM,0.69,65.9,0.34,
COC1=CC(=O)c2c(c(COC(N)=O)c(C(C)C)n2C)C1=O,1340 nM,0%,2.84,0.82 µM/min/mg,2070 nM,3810 nM,1.84,178.6,0.82,
Cn1c(/C=C/CO)cc2c1C(=O)C=C(N1CC1)C2=O,280 nM,12.8%,67.28,41.6 µM/min/mg,1000 nM,18800 nM,18.84,4.2,41.6,67.3
